ChEMBL document CHEMBL3877264, “Quinolidene-rhodanine conjugates: Facile synthesis and biological evaluation” (Eur J Med Chem, 2017)
Converted amounts (≈) assume the structure as drawn.

Columns and labels:
[1] = Antifungal activity against Fusarium oxysporum NCIM 1332 by standard agar method; type: functional
Summary of the method: (§1)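 MICs determined by standard agar method; DMSO as solvent control.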

[2] = test system: Staphylococcus aureus; assay: Growth inhibition of Staphylococcus aureus NCIM 2010 at 30 ug/ml measured after 12 hrs relative to control; type: functional; conditions: NCIM 2010, 12 h, read-out: GI
Summary of the method: (§2)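 Bacteria grown in LB at 37 °C and 180 rpm to OD 1. Compounds added to wells, then 0.1% inoculum of 1 OD culture (620 nm). Growth read as OD at 620 nm after 8 h for gram-negative and after 12 h for gram-positive strains.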

[3] = test system: Staphylococcus aureus; assay: Growth inhibition of Staphylococcus aureus NCIM 2010 at 10 ug/ml measured after 12 hrs relative to control; type: functional; conditions: NCIM 2010, 12 h, read-out: GI; summary of the method: as §2
[4] = test system: Staphylococcus aureus; assay: Growth inhibition of Staphylococcus aureus NCIM 2010 at 3 ug/ml measured after 12 hrs relative to control; type: functional; conditions: NCIM 2010, 12 h, read-out: GI; summary of the method: as §2
[5] = test system: Bacillus subtilis; assay: Growth inhibition of Bacillus subtilis NCIM 2079 at 10 ug/ml measured after 12 hrs relative to control; type: functional; conditions: NCIM 2079, 12 h, read-out: GI; summary of the method: as §2
[6] = test system: Escherichia coli; assay: Antibacterial activity against Escherichia coli NCIM 2688 measured after 8 hrs; type: functional; conditions: NCIM 2688, 8 h; summary of the method: as §2
[7] = test system: Mycobacterium tuberculosis; assay: Growth inhibition of Mycobacterium tuberculosis H37Ra ATCC 25177 at active stage at 50 ug/ml measured after 8 days by XTT dye based two fold dilution method relative to control; type: functional; conditions: H37Ra ATCC 25177, 192 h, read-out: GI
Summary of the method: (§3)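 MTB H37Ra was grown in Dubos medium, then exposed in Mycobacterium pheli minimal medium (pH 6.6) to compounds dissolved in DMSO. The assay ended on day 8 (active) or day 12 (dormant). Viable cells were measured by XTT reduction menadione assay at 470 nm, blank-corrected, relative to vehicle control. Triplicates were expressed as mean ± SD. MIC came from dose-response curves.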

[8] = test system: Mycobacterium tuberculosis; assay: Growth inhibition of Mycobacterium tuberculosis H37Ra ATCC 25177 at active stage at 25 ug/ml measured after 8 days by XTT dye based two fold dilution method relative to control; type: functional; conditions: H37Ra ATCC 25177, 192 h, read-out: GI; summary of the method: as §3
[9] = test system: Mycobacterium tuberculosis; assay: Growth inhibition of Mycobacterium tuberculosis H37Ra ATCC 25177 at active stage at 12.5 ug/ml measured after 8 days by XTT dye based two fold dilution method relative to control; type: functional; conditions: H37Ra ATCC 25177, 192 h, read-out: GI
[10] = test system: Mycobacterium tuberculosis; assay: Growth inhibition of Mycobacterium tuberculosis H37Ra ATCC 25177 at active stage at 6.25 ug/ml measured after 8 days by XTT dye based two fold dilution method relative to control; type: functional; conditions: H37Ra ATCC 25177, 192 h, read-out: GI; summary of the method: as §3
[11] = test system: Mycobacterium tuberculosis; assay: Growth inhibition of Mycobacterium tuberculosis H37Ra ATCC 25177 at active stage at 1.56 ug/ml measured after 8 days by XTT dye based two fold dilution method relative to control; type: functional; conditions: H37Ra ATCC 25177, 192 h, read-out: GI; summary of the method: as §3
[12] = test system: Mycobacterium tuberculosis; assay: Growth inhibition of Mycobacterium tuberculosis H37Ra ATCC 25177 at active stage at 0.78 ug/ml measured after 8 days by XTT dye based two fold dilution method relative to control; type: functional; conditions: H37Ra ATCC 25177, 192 h, read-out: GI; summary of the method: as §3
[13] = test system: Mycobacterium tuberculosis; assay: Growth inhibition of Mycobacterium tuberculosis H37Ra ATCC 25177 at dormant stage at 12.5 ug/ml measured after 12 days by XTT dye based two fold dilution method relative to control; type: functional; conditions: H37Ra ATCC 25177, 288 h, read-out: GI
[14] = test system: Mycobacterium tuberculosis; assay: Growth inhibition of Mycobacterium tuberculosis H37Ra ATCC 25177 at dormant stage at 1.56 ug/ml measured after 12 days by XTT dye based two fold dilution method relative to control; type: functional; conditions: H37Ra ATCC 25177, 288 h, read-out: GI; summary of the method: as §3
[15] = test system: Mycobacterium tuberculosis; assay: Growth inhibition of Mycobacterium bovis BCG ATCC 35743 at dormant stage at 3.13 ug/ml measured after 12 days by nitrate reductase dye based two fold dilution method relative to control; type: functional; conditions: BCG str. ATCC 35743, 288 h, read-out: GI
Summary of the method: (§4)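 M. bovis BCG was grown in Dubos medium and assayed in Mycobacterium pheli minimal medium (pH 6.6), with compounds from DMSO stocks. Incubation lasted 8 days for active and 12 days for dormant cultures. Viability was read by nitrate reductase at 540 nm against cell-free blanks, with vehicle set as 100% growth. Primary screen was at 30, 10 and 3 µg/ml, in triplicate, mean ± SD. MIC was taken from dose-response curves.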

[16] = test system: Mycobacterium tuberculosis; assay: Growth inhibition of Mycobacterium bovis BCG ATCC 35743 at active stage measured after 8 days by nitrate reductase dye based two fold dilution method; type: functional; conditions: BCG str. ATCC 35743, 192 h; summary of the method: as §4
[17] = test system: Mycobacterium tuberculosis; assay: Growth inhibition of Mycobacterium tuberculosis H37Ra ATCC 25177 at dormant stage measured after 12 days by XTT dye based two fold dilution method; type: functional; conditions: H37Ra ATCC 25177, 288 h; summary of the method: as §3
[18] = test system: Aspergillus flavus; assay: Antifungal activity against Aspergillus flavus NCIM 539 by standard agar method; type: functional; summary of the method: as §1
[19] = Cytotoxicity against primary HUVEC assessed as growth inhibition at 100 ug/ml measured after 48 hrs by MTT assay relative to control; type: toxicity, cell-based; conditions: human, read-out: GI
[20] = Cytotoxicity against primary HUVEC measured after 48 hrs by MTT assay; type: toxicity, cell-based; conditions: human
[21] = Cytotoxicity against human THP1 cells measured after 48 hrs by MTT assay; type: toxicity, cell-based, THP-1
Summary of the method: (§5)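 MTT assay with 48 h compound exposure. THP-1 macrophages made by 24 h PMA treatment. Each concentration tested in triplicate in one experiment. % cytotoxicity = (control−test)/(control−blank)×100, with control = cells + DMSO and blank = medium without cells. IC50 from % survival versus concentration plots.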

[22] = Cytotoxicity against human THP1 cells assessed as growth inhibition at 100 ug/ml measured after 48 hrs by MTT assay relative to control; type: toxicity, cell-based, THP-1; conditions: read-out: GI; summary of the method: as §5
[23] = Cytotoxicity against human PANC1 cells measured after 48 hrs by MTT assay; type: toxicity, cell-based, PANC-1
[24] = Cytotoxicity against human HeLa cells at 100 ug/ml assessed as growth inhibition measured after 48 hrs by MTT assay relative to control; type: toxicity, cell-based; conditions: read-out: GI
[25] = Selectivity index, ratio of GI50 for human THP1 cells to MIC for Mycobacterium tuberculosis H37Ra ATCC 25177 at dormant stage; type: toxicity, cell-based, THP-1; conditions: read-out: Selectivity Index
Summary of the method: (§6)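 SI is the cell-line GI50 divided by the dormant-stage mycobacterial MIC. […] THP-1 macrophages were PMA-differentiated for 24 h.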

[26] = Selectivity index, ratio of GI50 for […]-differentiated human THP1 cells to MIC for Mycobacterium tuberculosis H37Ra ATCC 25177 at dormant stage; type: toxicity, cell-based, THP-1; conditions: read-out: Selectivity Index; summary of the method: as §6

Structure (SMILES)	MIC [1] [µg/mL]	inhibition of growth at 30 µg/mL [2] [%]	inhibition of growth at 10 µg/mL [3] [%]	inhibition of growth at 3 µg/mL [4] [%]	inhibition of growth at 10 µg/mL [5] [%]	MIC [6] [µg/mL]	inhibition of growth at 50 µg/mL [7] [%]	inhibition of growth at 25 µg/mL [8] [%]	inhibition of growth at 12.5 µg/mL [9] [%]	inhibition of growth at 6.25 µg/mL [10] [%]	inhibition of growth at 1.56 µg/mL [11] [%]	inhibition of growth at 0.78 µg/mL [12] [%]	inhibition of growth at 12.5 µg/mL [13] [%]	inhibition of growth at 1.56 µg/mL [14] [%]	IC50 [16] [µg/mL]	IC90 [16] [µg/mL]	IC50 [17] [µg/mL]	IC90 [17] [µg/mL]	MIC [18] [µg/mL]	inhibition at 48 h, 100 ug/ml [19] [%]	other results
O=C(O)CN1C(=O)/C(=C/c2cc3cc(F)ccc3nc2Cl)SC1=S	25 (≈ 65.3 µM)	-19	-1.12	-0.864	-2.7	> 30	82.8	10.4	-3.91	11.3	-22.9	-48.2	1.72	22.6	> 30	> 30	> 30	> 30	100 (≈ 261 µM)	31.2	inhibition of growth at 3.13 µg/mL [15]: 99.5%; GI50 at 48 h [20]: > 100 µg/mL; GI50 at 48 h [21]: > 100 µg/mL; inhibition at 48 h, 100 ug/ml [22]: 27.6%; GI50 at 48 h [23]: > 100 µg/mL; inhibition at 48 h, 100 ug/ml [24]: 9.01%
Cc1cccc2cc(/C=C3\SC(=S)N(CC(=O)O)C3=O)c(Cl)nc12	175 (≈ 462 µM)	15.5	-4.38	-24.6	-19.6	> 30	107	93.4	22	12.9	-2.86	-16	51	15.7	> 30	> 30	10.3 (≈ 27.2 µM)	19.9 (≈ 52.5 µM)	100 (≈ 264 µM)	34	GI50 at 48 h [20]: > 100 µg/mL; GI50 at 48 h [21]: > 100 µg/mL; inhibition at 48 h, 100 ug/ml [22]: 32.3%; GI50 at 48 h [23]: > 100 µg/mL; inhibition at 48 h, 100 ug/ml [24]: 3.1%; selectivity ratio [25]: 5; selectivity ratio [26]: 5
